Experiments:
Format in all cases: functional
[1] = species: Rattus norvegicus; assay: Concentration required to inhibit 50% of the transport of [3H]choline into synaptosomes, using rat hippocampal synaptosomes.; details: Hippocampus
How it was run: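 Rat hippocampus dissected on ice, homogenized in 0.32 M sucrose; P2 pellet (12000g, 20 min) resuspended in sucrose. Synaptosomes incubated with [3H]choline and increasing inhibitor concentrations, 8 min at 30 °C; filtered, washed three times, lysed in water, tritium counted. High-affinity uptake = standard-medium minus sodium-free accumulation, per mg protein (Lowry); IC50 from percent inhibition.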

[2] = species: Cavia porcellus; assay: Relative potency with respect to choline in isolated guinea pig ileum preparations.
[3] = species: Cavia porcellus; assay: Relative potency with respect to acetylcholine in isolated guinea pig ileum preparations.
How it was run: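 Guinea pig ileum segment in Tyrode's solution (NaCl 137 mM, KCl 2.68 mM, MgCl2 1.05 mM, CaCl2 1.80 mM, NaH2PO4 0.42 mM, NaHCO3 11.90 mM, glucose 5.55 mM), contents flushed. Contractions to 3–7 concentrations recorded by polygraph and compared against concentration responses to acetylcholine and choline.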

SMILES	IC50 [1]	Relative potency [2]	Relative potency [3]
CC(O)C[N+](C)(C)CBr.[Br-] (stereo unspecified)	56 µM	0.04	
CC1C[N+](C)(C)CO1.[Br-] (stereo unspecified)	200 µM	2	
C[N+]1(C)CCOC1.[Br-]	78 µM	4.25	
CC(=O)OCC[N+](C)(C)CI.[I-]			0.11
CC(=O)OCC[N+](C)(C)CBr.[Br-]			0.05
C[N+](C)(CBr)CCO.[Br-]	0.87 µM	0.14	
C[N+](C)(CCl)CCO.[I-]	0.92 µM	0.13	
CC(O)C[N+](C)(C)CCl.[I-] (stereo unspecified)	130 µM	0.05	
CC(=O)OC(C)C[N+](C)(C)CI.[I-] (stereo unspecified)			0.02
C[N+](C)(CI)CCO.[I-]	0.49 µM	0.33	
CC(O)C[N+](C)(C)CI.[I-] (stereo unspecified)	50 µM	0.1	
CC(=O)OCC[N+](C)(C)CCl.[I-]			0.09
CC(=O)OCC[N+](C)(C)C.[I-] [ACETYLCHOLINE IODIDE]			1

Reference: ChEMBL document CHEMBL1125279, “Neurochemistry of aging. 2. Design, synthesis, and biological evaluation of halomethyl analogues of choline with high affinity choline transport inhibitory activity” (J Med Chem, 1991)
